Screening data deposited in PubChem BioAssay by The Scripps Research Institute Molecular Screening Center.
This is a sample that favours compounds with a hit; in the whole collection about 4.5% have one here.
CHO parental Ca: counter-screen: ATP calcium response change in parental CHO cells. actives 0.63% (n = 330,000). inhibition, % at 5.6 µM. parental CHO-K1, ATP-induced calcium, Fluo-8 fluorescence;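 active = inhibition above that plate's mean sample inhibition plus 3 SD, cut at about 26% in these data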;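 also: 0% = ATP-challenged DMSO wells and 100% = DMSO wells without ATP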
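Material – parental CHO cells · Reagent – ATP stimulus · Compound – single nominal dose of 5.6 µM per compound · Detection – Fluo-8 fluorescence · Read-out basis – percent inhibition of calcium signal · Controls – ATP-challenged DMSO wells low, unchallenged DMSO wells high · Repeats – no replicates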
GPR7 antag: antagonists of human GPR7 (neuropeptides B/W receptor 1); GPR7-expressing cells, fluorescence antagonist assay; actives 1.1% (n = 290,000); P48145; inhibition, % at 4.4 µM; in the data active = inhibition above about 16%, passing the limit was not always enough;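 also: cells stimulated with the agonist NPW; 0% = agonist with vehicle and 100% = vehicle without agonist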
Target sequence (P48145 whole entry, looked up): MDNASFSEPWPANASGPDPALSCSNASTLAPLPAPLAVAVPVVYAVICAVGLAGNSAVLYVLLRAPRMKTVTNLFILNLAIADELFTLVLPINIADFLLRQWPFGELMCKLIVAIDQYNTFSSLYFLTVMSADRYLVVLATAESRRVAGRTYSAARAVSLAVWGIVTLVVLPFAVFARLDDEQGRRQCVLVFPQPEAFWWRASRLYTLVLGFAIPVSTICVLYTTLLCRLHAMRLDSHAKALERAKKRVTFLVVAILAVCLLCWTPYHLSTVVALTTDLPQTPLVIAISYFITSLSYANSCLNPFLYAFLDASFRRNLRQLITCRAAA
TAAR1 antagonist: human TAAR1 antagonism. Q96RJ0. CHO RD-HGA16 TAAR1, Fluo-8 calcium fluorescence, antagonist. inhibition, % at 3 µM. actives 1.5% (n = 360,000);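 active = inhibition above a per-plate cutoff, the mean inhibition of test compounds on that plate plus 3 SD, cut at about 49% in these data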;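 also: 0% = DMSO plus EC80 beta-PEA response and 100% = DMSO alone without agonist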
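Test system – hTAAR1-expressing CHO RD-HGA16 cells, Gα16-coupled · Reagent – β-PEA at EC80 concentration, post-compound challenge · Compound dosing – 3 µM, single point · Timing – 140 s kinetic read after compound, 140 s after agonist · Detection – Fluo-8 intracellular calcium dye fluorescence, real-time kinetic reads · Control set – DMSO and EC80 PEA controls · Repeats – n of 1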
OX1R antag-1: blocks the human orexin 1 receptor. CHO/OX1R cells, Fluo-8 calcium fluorescence, orexin A. AID 434989. inhibition, % at 5 µM. actives 0.43% (n = 330,000);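 active = inhibition above its plate's threshold, mean inhibition of all tested compounds on the plate plus 3 SD, cut at about 37% in these data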;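 also: 0% = orexin A challenge wells and 100% = SB-334867-A antagonist wells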
OX1R antag-2: blocks the human orexin 1 receptor; O43613; actives 1.8% (n = 330,000); OX1R-expressing cells, FRET antagonist read-out; inhibition, % at 6.6 µM; in the data active = inhibition mostly above about 38%, no sharp cut-off; inactive = mostly below about 40%;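 also: 0% = agonist challenge alone and 100% = reference antagonist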
TAAR1 agonist: agonists of human TAAR1; CHO RD-HGA16 TAAR1, Fluo-8 calcium fluorescence; vehicle wells 0%, saturating PEA agonist 100%; actives 0.99% (n = 360,000); activation, % at 3 µM; Q96RJ0;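 active = activation above the mean activation of all test compounds in the run plus 3 SD, cut at about 38% in these data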
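Test system: RD-HGA16 (CHO) cells co-expressing Gα16 and hTAAR1; dosing: one-point dosing at 3 µM (nominal); timing: 17-24 h seeding, 75 min 37 °C dye, 30 min RT; signal: kinetic Fluo-8 calcium fluorescence; read-out basis: % activation relative to PEA EC100 response; controls: DMSO and PEA EC100; replicates: n 1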
Active calls of the source: *; . = not tested or not shown.

SMILES	CHO parental Ca	GPR7 antag	TAAR1 antagonist	OX1R antag-1	OX1R antag-2	TAAR1 agonist
O=C1c2ccccc2-c2cccnc21	-4	-10	-19	-20	47*	2
O=C(O)COCC(=O)N1CCN(c2cc(C(F)(F)F)nc3ccccc23)CC1	-6	-11	-27	10	-5	10
O=C(NCCc1ccccc1)c1ccc(NS(=O)(=O)c2ccc3[nH]c(=O)[nH]c3c2)cc1	12	.	-24	0	7	13
C=CCN(c1ccccc1C(=O)O)S(=O)(=O)/C=C/c1ccccc1	-3	6	3	-3	23	1
CCCCc1c(-c2ccccc2OC)ncn1Cc1cccc(F)c1F	.	.	14	.	.	3
Cc1nn(CC(=O)Nc2nnc(CC(=O)N3CCCC3)s2)c(=O)c2ccccc12	-10	18*	14	-16	8	0
C[C@@H]1CN([C@H](C)CO)C(=O)c2cc(NC(=O)Nc3ccccc3)ccc2O[C@@H](C)CCCCO[C@H]1CN(C)S(C)(=O)=O	.	.	-14	.	.	4
NC(c1csc(Nc2cc(Oc3ccccc3)ncn2)n1)C1CCCCC1 (stereo unspecified)	.	.	-4	.	.	43*
CC(NC(=O)Nc1ccc(Cl)c(Cl)c1)C(c1ccccc1)N1CCOCC1 (stereo unspecified)	1	-6	9	-21	-10	57*
CC(C)=CC(=O)NCC1CCN(C(=O)C(=O)c2cc3ccccc3o2)CC1	.	.	-3	.	.	4
COc1ccccc1N=c1oc2cc(O)ccc2cc1C(=O)NCC1CCCO1 (stereo unspecified)	-4	11	20	2	20	12
CCc1ccc(NC(=O)C(C)OC(=O)/C=C/c2ccc(O)c(OC)c2)cc1 (stereo unspecified)	6	.	82*	33	4	111*
O=c1oc2ccccc2c(Nc2ccccc2)c1CN1CCCCC1	-24	-14	-15	-23	8	0
CCCCN1CC(COCc2ccccc2)Oc2cccc(OCCN3C(=O)[C@@H]4[C@H](C3=O)C3C=C[C@H]4C3)c2S1(=O)=O (stereo partly specified)	.	.	70*	.	.	18
O=C(O)CCC(=O)NCCc1cccc(Cl)c1	-13	4	6	-13	10	38*
COC(=O)C(C(=O)OC)C(c1ccccc1)C(C(=O)c1ccccc1)[N+](=O)[O-] (stereo unspecified)	-9	-19	-1	-20	13	6
O=S1(=O)CC(N2CC=CC2)CN1Cc1cn(Cc2ccc(Cl)cc2)nn1 (stereo unspecified)	.	.	-18	.	.	1
Cc1cccc(OCc2n(CC(=O)OC3CC(C)CCC3C(C)C)c3ccccc3[n+]2C)c1 (stereo unspecified)	51*	61*	.	48*	6	.
N=C1/C(=C/c2coc3ccccc3c2=O)C(=O)N=C2SC(c3ccco3)=NN12	-10	9	.	-12	3	.
CC1CCCC(C)N1C(=O)COC(=O)c1ccc([N+](=O)[O-])o1 (stereo unspecified)	6	.	-12	-22	39*	2
COc1ccc(Cc2nnc(SCC(=O)c3ccccc3)o2)cc1	-12	-7	-13	-27	13	4
COc1ccc2cc3cc(C(=O)NCCN4CCc5ccccc5C4)oc3nc2c1	-11	-3	.	-18	42*	.
COc1ccccc1N(CC(=O)N/N=C/c1c(O)ccc2ccccc12)S(C)(=O)=O	-11	1	39	-11	69*	19
O=Nc1c(O)n(Cc2ccc(Cl)cc2Cl)c2ccccc12	87*	-2	-25	24	16	10
O=C(O)c1ccccc1CC(CCc1ccccc1)C(=O)O (stereo unspecified)	.	.	-5	.	.	1
Cc1ccc2c(c1)-n1c(nc3ccccc3c1=O)C(Cc1ccccc1)NC2=O (stereo unspecified)	-21	.	15	-6	10	21
COc1ccc(OC)c2c1C(=O)c1ccccc1C2=O	10	-1	-8	17	65*	0
Cc1cc(C)c2c(CN(C)Cc3ccccc3)cc(=O)oc2c1	.	.	8	.	.	-3
CCCc1nc2oc3c(=O)[nH]cnc3c2c2c1CCCC2	-12	-7	-7	-7	17	0
COC(=O)[C@]12C[C@H](CC(=O)NCc3cccs3)C(=O)N(CCC3=CCCCC3)C1=C[C@H](COCc1ccccc1)O[C@@H]2C	.	.	-6	.	.	-1
